# Source: ChEMBL document CHEMBL4028810, “Synthesis and biological evaluation of novel chalcone derivatives as a new class of microtubule destabilizing agents” (Eur J Med Chem, 2017)
# Calls of active or inactive are those of the source. The rule behind the calls is not given here.
# Legend:
# [1] = test system: NCI-H460; experiment: Cytotoxicity against human NCI-H460 cells after 48 hrs by MTT assay; assay type: functional, cell-based; conditions: NCI-H460, 48 h
# How it was run: (§1)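 Log-phase cells were seeded at about 1 × 10⁵ cells/mL in 96-well plates and allowed to settle 12 h at 37 °C in 5% CO₂. Compounds were added at five concentrations for 48 h. Absorbance was read at dual wavelength 570/630 nm. Survival was expressed as a percentage of control, and IC50 was calculated by the Bliss method (n = 5). Each test was run in triplicate.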
# [2] = test system: HepG2; experiment: Cytotoxicity against human HepG2 cells after 48 hrs by MTT assay; assay type: functional, cell-based; conditions: HepG2, 48 h; how it was run: as §1
# [3] = test system: MGC-803; experiment: Cytotoxicity against human MGC803 cells after 48 hrs by MTT assay; assay type: functional, cell-based; conditions: MGC-803, 48 h; how it was run: as §1
# [4] = test system: T-24; experiment: Cytotoxicity against human T24 cells after 48 hrs by MTT assay; assay type: functional, cell-based; conditions: T-24, 48 h; how it was run: as §1
# [5] = Resistant factor, ratio of IC50 for human A549/TR cells to IC50 for human A549 cells; assay type: functional
# How it was run: (§2)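 The resistance index is IC50 on the paclitaxel-resistant line divided by IC50 on the parental sensitive line (A549 or HeLa). Both IC50 values come from the 48 h, five-concentration growth assay with 570/630 nm absorbance read-out and Bliss-method calculation.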
# [6] = test system: HeLa; experiment: Resistant factor, ratio of IC50 for human HeLa/TR cells to IC50 for human HeLa cells; assay type: functional; how it was run: as §2
# [7] = test system: A549; experiment: Cytotoxicity against human A549 cells after 48 hrs by MTT assay; assay type: functional, cell-based; conditions: A549, 48 h; how it was run: as §1
# [8] = test system: A549/TR; experiment: Cytotoxicity against human A549/TR cells after 48 hrs by MTT assay; assay type: functional, cell-based; how it was run: as §1
# [9] = Cytotoxicity against human HeLa/TR cells after 48 hrs by MTT assay; assay type: functional, cell-based; how it was run: as §1
# [10] = species: Sus scrofa; experiment: Inhibition of porcine brain tubulin polymerization at 15 uM measured at 1 min interval for 40 mins by spectrophotometric method
# How it was run: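 Purified brain tubulin, final 3.0 mg/mL, was added to start the reaction in 80 mM PIPES pH 6.9, 2.0 mM MgCl₂, 0.5 mM EGTA, 1 mM GTP and 10.2% glycerol, with the other components prewarmed to 37 °C. Compounds were tested at 10 or 15 µM. Polymerization at 37 °C was followed as absorbance at 340 nm over 40 min.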
# [11] = test system: NCI-H460; experiment: Induction of apoptosis in human NCI-H460 cells assessed as live cells at 5 uM after 24 hrs by Annexin V-FITC/propidium iodide staining based flow cytometric method (reference value: 95.8%); assay type: functional
# [12] = test system: NCI-H460; experiment: Induction of apoptosis in human NCI-H460 cells assessed as early apoptotic cells at 5 uM after 24 hrs by Annexin V-FITC/propidium iodide staining based flow cytometric method (reference value: 1.55%); assay type: functional
# [13] = test system: NCI-H460; experiment: Induction of apoptosis in human NCI-H460 cells assessed as live cells at 10 uM after 24 hrs by Annexin V-FITC/propidium iodide staining based flow cytometric method (reference value: 95.8%); assay type: functional
# [14] = test system: NCI-H460; experiment: Induction of apoptosis in human NCI-H460 cells assessed as early apoptotic cells at 10 uM after 24 hrs by Annexin V-FITC/propidium iodide staining based flow cytometric method (reference value: 1.55%); assay type: functional
# [15] = test system: NCI-H460; experiment: Induction of apoptosis in human NCI-H460 cells assessed as late apoptotic cells at 10 uM after 24 hrs by Annexin V-FITC/propidium iodide staining based flow cytometric method (reference value: 0.839%); assay type: functional
# [16] = test system: NCI-H460; experiment: Induction of apoptosis in human NCI-H460 cells assessed as appearance of hyper-condensed nuclei after 24 hrs by Hoechst 33258 staining based fluorescence assay; assay type: functional, cell-based
# How it was run: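 NCI-H460 cells were treated 24 h at 5 or 10 µM, with untreated cells as control. Nuclei were stained with Hoechst 33258 and inspected by fluorescence for chromatin condensation.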
# [17] = test system: NCI-H460; experiment: Cell cycle arrest in human NCI-H460 cells assessed as accumulation at G1-phase at 5 uM after 48 hrs by propidium iodide staining based flow cytometric method (reference value: 75.84%); assay type: functional
# [18] = test system: NCI-H460; experiment: Cell cycle arrest in human NCI-H460 cells assessed as accumulation at G2-phase at 5 uM after 48 hrs by propidium iodide staining based flow cytometric method (reference value: 2.37%); assay type: functional
# [19] = test system: NCI-H460; experiment: Cell cycle arrest in human NCI-H460 cells assessed as accumulation at S-phase at 5 uM after 48 hrs by propidium iodide staining based flow cytometric method (reference value: 21.79%); assay type: functional
# [20] = test system: NCI-H460; experiment: Cell cycle arrest in human NCI-H460 cells assessed as accumulation at G1-phase at 10 uM after 48 hrs by propidium iodide staining based flow cytometric method (reference value: 75.84%); assay type: functional
# [21] = test system: NCI-H460; experiment: Cell cycle arrest in human NCI-H460 cells assessed as accumulation at G2-phase at 10 uM after 48 hrs by propidium iodide staining based flow cytometric method (reference value: 2.37%); assay type: functional
# [22] = test system: NCI-H460; experiment: Induction of apoptosis in human NCI-H460 cells assessed as increase in ROS generation after 24 hrs by DCFH-DA staining based flow cytometric method; assay type: functional, cell-based
# How it was run: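 NCI-H460 cells in six-well plates were treated 24 h at 5 or 10 µM, with untreated cells as control. Cells were pelleted at 2000 rpm, washed twice in ice-cold PBS and resuspended in 10 µM DCFH-DA in cell-free medium for 20 min at 37 °C in the dark. After two more PBS washes, fluorescence was read by flow cytometry.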
# [23] = test system: NCI-H460; experiment: Disruption of mitochondrial membrane potential in human NCI-H460 cells assessed as collapse of mitochondrial membrane potential at 5 uM after 24 hrs by JC-1 staining based flow cytometric method (reference value: 1.98%); assay type: functional
# How it was run: (§3)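 NCI-H460 cells were treated 24 h at 5 or 10 µM, with untreated cells as control. The medium was replaced, and the JC-1 probe was added 20 min later. Cells were then pelleted at 2000 rpm, washed twice in ice-cold PBS and analysed by flow cytometry with excitation at 488 nm and emission at 530 and 590 nm.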
# [24] = test system: NCI-H460; experiment: Disruption of mitochondrial membrane potential in human NCI-H460 cells assessed as collapse of mitochondrial membrane potential at 10 uM after 24 hrs by JC-1 staining based flow cytometric method (reference value: 1.98%); assay type: functional; how it was run: as §3
# [25] = test system: NCI-H460; experiment: Disruption of mitochondrial membrane potential in human NCI-H460 cells after 24 hrs by JC-1 staining based flow cytometric method; assay type: functional, cell-based; how it was run: as §3
# [26] = test system: NCI-H460; experiment: Induction of apoptosis in human NCI-H460 cells assessed as increase in cytochrome c release from mitochondria to cytosol after 48 hrs by Western blot method; assay type: functional, cell-based
# How it was run: (§4)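 NCI-H460 cells were treated 48 h at various concentrations. Cells were washed in ice-cold PBS and lysed on ice for 20 min, and lysates were spun at 20000 g and 4 °C for 5 min. Protein was quantified by BCA, and equal amounts were run on 12% SDS-PAGE and transferred to PVDF. Membranes were blocked in 5% milk/TBST, probed overnight at 4 °C with primary antibodies (β-actin as reference), then with peroxidase secondary for 2 h. Bands were detected by chemiluminescence.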
# [27] = test system: NCI-H460; experiment: Induction of apoptosis in human NCI-H460 cells assessed as increase in cleaved caspase-9 expression at 5 to 10 uM after 48 hrs by Western blot method; assay type: functional, cell-based; how it was run: as §4
# [28] = test system: NCI-H460; experiment: Induction of apoptosis in human NCI-H460 cells assessed as down regulation of Bcl2 expression after 48 hrs by Western blot method; assay type: functional, cell-based; how it was run: as §4
smiles,measurement,setting,value
COc1ccc(/C=C/C(=O)c2cc(OC)c(OC)c(OC)c2)cc1OCC(=O)Nc1ccccc1Cl,IC50,[1],3.75 µM
same,IC50,[2],4.06 µM
same,IC50,[3],8.42 µM
same,IC50,[4],5.8 µM
same,Ratio IC50,[5],1.2
same,Ratio IC50,[6],1.31
same,IC50,[7],5.21 µM
same,IC50,[8],6.25 µM
same,IC50,[9],5.95 µM
same,inhibition,[10],Active
same,Activity,[11],83.6%
same,Activity,[12],11.9%
same,Activity,[13],22.7%
same,Activity,[14],23.7%
same,Activity,[15],42.7%
same,Activity,[16],Dose-dependent effect
same,Activity,[17],59.12%
same,Activity,[18],11.88%
same,Activity,[19],29%
same,Activity,[20],1.95%
same,Activity,[21],72.4%
same,Activity,[22],Dose-dependent effect
same,Activity,[23],3.13%
same,Activity,[24],4.86%
same,Activity,[25],Dose-dependent effect
same,Activity,[26],Dose-dependent effect
same,Activity,[27],Active
same,Activity,[28],Dose-dependent effect
